Results reported in ChEMBL document CHEMBL1159338, “New dimeric naphthopyrones from Aspergillus niger” (J Nat Prod, 2003).
The source made the active and inactive calls. The calls are words filed in the database; no cut-off is given here.

Assays:
[1] = target: Telomerase reverse transcriptase (Homo sapiens) (UniProt O14746); experiment: Inhibition of human telomerase activity at 100 ug/mL by TRAP assay
Procedure, shortened: (§1)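 TRAP format: DMSO-dissolved samples in a 50 µL mix with HT1080 cell extract, pH 8.3 Tris-HCl/KCl/MgCl2/EGTA/Tween 20 buffer, TS primer, 50 µM each dNTP, 2 U Taq and [32P]dCTP; CX primer held under wax. Extension ran 30 min at 23 °C, then 90 °C for 90 s and 31 PCR cycles. Products were bound to DE-51 paper and scintillation-counted. Inhibition was taken relative to DMSO, minus RNase-treated extract background.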

[2] = target: Telomerase reverse transcriptase (Homo sapiens) (UniProt O14746); experiment: Inhibition of human telomerase activity by TRAP assay; details: concentration not given here; procedure, shortened: as §1
[3] = target: DNA polymerase I, thermostable (Thermus aquaticus) (UniProt P19821); experiment: Inhibition of Taq polymerase in RNase treated human HT1080 cells at 100 ug/mL by PCR; type: cell-based; details: HT-1080
Chain of DNA polymerase I, thermostable (Thermus aquaticus) (P19821 whole entry): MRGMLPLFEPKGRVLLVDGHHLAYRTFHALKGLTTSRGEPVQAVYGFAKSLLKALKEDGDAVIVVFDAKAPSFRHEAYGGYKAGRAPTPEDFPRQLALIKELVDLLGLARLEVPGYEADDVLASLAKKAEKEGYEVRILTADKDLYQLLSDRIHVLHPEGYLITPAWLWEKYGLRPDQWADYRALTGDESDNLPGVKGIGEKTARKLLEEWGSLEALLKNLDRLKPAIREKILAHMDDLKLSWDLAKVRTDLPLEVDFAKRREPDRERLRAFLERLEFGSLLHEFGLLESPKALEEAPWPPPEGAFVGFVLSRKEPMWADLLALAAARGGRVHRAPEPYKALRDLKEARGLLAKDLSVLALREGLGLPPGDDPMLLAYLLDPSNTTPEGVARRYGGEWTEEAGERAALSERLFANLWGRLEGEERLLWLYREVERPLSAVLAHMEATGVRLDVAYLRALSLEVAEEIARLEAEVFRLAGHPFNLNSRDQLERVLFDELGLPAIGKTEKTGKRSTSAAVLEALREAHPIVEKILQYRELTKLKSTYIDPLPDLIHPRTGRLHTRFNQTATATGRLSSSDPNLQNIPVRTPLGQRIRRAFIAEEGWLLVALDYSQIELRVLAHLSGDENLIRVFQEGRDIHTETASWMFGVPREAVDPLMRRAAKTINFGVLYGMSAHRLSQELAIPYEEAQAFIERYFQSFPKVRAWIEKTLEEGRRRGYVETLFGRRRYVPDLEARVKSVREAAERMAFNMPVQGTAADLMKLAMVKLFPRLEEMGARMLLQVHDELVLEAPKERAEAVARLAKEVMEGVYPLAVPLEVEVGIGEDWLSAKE

Chain of Telomerase reverse transcriptase (Homo sapiens) (O14746 whole entry): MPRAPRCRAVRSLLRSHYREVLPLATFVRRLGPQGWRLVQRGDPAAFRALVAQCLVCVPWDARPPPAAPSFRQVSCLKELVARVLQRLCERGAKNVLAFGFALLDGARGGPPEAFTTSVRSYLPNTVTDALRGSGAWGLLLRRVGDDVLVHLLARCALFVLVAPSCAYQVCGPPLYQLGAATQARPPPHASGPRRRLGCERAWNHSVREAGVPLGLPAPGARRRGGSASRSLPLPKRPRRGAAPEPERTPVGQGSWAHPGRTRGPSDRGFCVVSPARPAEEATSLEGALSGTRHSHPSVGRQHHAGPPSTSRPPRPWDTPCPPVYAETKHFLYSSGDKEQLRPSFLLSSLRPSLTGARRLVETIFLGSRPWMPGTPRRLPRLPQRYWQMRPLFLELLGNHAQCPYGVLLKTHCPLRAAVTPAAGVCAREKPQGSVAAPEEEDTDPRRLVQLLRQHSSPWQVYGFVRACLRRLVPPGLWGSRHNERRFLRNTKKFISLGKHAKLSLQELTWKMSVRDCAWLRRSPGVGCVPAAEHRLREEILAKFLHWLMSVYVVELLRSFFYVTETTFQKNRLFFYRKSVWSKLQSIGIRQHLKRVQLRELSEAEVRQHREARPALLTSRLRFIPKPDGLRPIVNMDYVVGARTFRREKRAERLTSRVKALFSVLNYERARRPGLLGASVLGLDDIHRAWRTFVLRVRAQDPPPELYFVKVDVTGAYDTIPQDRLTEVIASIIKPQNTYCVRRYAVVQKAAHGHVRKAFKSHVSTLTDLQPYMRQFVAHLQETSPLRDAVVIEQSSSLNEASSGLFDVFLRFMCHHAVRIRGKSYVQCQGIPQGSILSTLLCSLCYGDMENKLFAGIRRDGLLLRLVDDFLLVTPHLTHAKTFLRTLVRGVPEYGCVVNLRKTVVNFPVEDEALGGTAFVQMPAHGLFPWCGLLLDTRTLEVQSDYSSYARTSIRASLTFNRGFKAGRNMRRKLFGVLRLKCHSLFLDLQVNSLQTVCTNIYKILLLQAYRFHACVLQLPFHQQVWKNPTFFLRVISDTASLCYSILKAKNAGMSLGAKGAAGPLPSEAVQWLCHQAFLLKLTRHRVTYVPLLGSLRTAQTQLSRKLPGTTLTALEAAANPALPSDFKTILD

| Compound | Activity [1] | inhibition [2] [%] | inhibition [3] [%] |
| --- | --- | --- | --- |
| COc1cc(OC)c2c(c1)c(-c1c(OC)cc3cc(O)c4c(=O)cc(C)oc4c3c1OC)c(O)c1c(=O)cc(C)oc12 | inactive | – | – |
| COc1cc(OC)c2c(c1)c(-c1c(OC)cc3cc4oc(C)cc(=O)c4c(O)c3c1OC)c(O)c1c(=O)cc(C)oc12 | inactive | – | – |
| COc1cc(OC)c2c(O)c3c(=O)cc(C)oc3c(-c3c(O)cc4cc(O)c5c(=O)cc(C)oc5c4c3OC)c2c1 | inactive | 41 | 40 |
| COc1cc(OC)c2c(O)c3c(=O)cc(C)oc3c(-c3c(OC)cc4cc5oc(C)cc(=O)c5c(O)c4c3OC)c2c1 | inactive | 52 | 49 |
| COc1cc(OC)c2c(O)c3c(=O)cc(C)oc3c(-c3c(OC)cc4cc(O)c5c(=O)cc(C)oc5c4c3OC)c2c1 | inactive | 40 | 40 |
